Measured values reported in ChEMBL document CHEMBL3593207, “Imidazole clubbed 1,3,4-oxadiazole derivatives as potential antifungal agents” (2015).
Values after ≈ are worked out from the molar mass of the structure shown.

Columns and labels:
Assay type in all cases: functional
[1] = test system: Candida albicans; experiment: Cytotoxicity against clinical isolates of Candida albicans 2323 at MIC after 24 hrs by WST1 assay
Method in brief: (§1)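 Candida cells were exposed to MIC and sub-MIC levels for 24 h in microplates, then to WST-1/CEC dye for 30 min at 37 °C. Plates were shaken 1 min and the reaction stopped with 1% SDS. Formazan was read at 450 nm. % cytotoxicity = 100 × (cell control − experimental)/cell control. Triplicates, mean ± SD.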

[2] = test system: Candida tropicalis; experiment: Cytotoxicity against clinical isolates of Candida tropicalis 2029 at MIC after 24 hrs by WST1 assay; method in brief: as §1
[3] = test system: Candida albicans; experiment: Cytotoxicity against clinical isolates of Candida albicans 2779 at 1/4 MIC after 24 hrs by WST1 assay; method in brief: as §1
[4] = test system: Candida albicans; experiment: Inhibition of ergosterol biosynthesis in Candida albicans ATCC 10261 assessed as ergosterol content at 1/2 MIC after 16 hrs by spectrophotometer analysis; set-up: scale not given: the % may be the effect or the level left
Method in brief: (§2)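 Cells were pelleted and washed, and wet weight taken. Pellets were saponified in 25% alcoholic KOH at 85 °C for 1 h. Sterols were extracted into n-heptane/water. Ergosterol content is expressed relative to untreated control cells.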

[5] = test system: Candida albicans; experiment: Inhibition of ergosterol biosynthesis in Candida albicans ATCC 10261 assessed as ergosterol content at MIC after 16 hrs by spectrophotometer analysis; set-up: scale not given: the % may be the effect or the level left; method in brief: as §2
[6] = test system: Candida tropicalis; experiment: Inhibition of ergosterol biosynthesis in Candida tropicalis ATCC 750 assessed as ergosterol content at 1/2 MIC after 16 hrs by spectrophotometer analysis; set-up: scale not given: the % may be the effect or the level left; method in brief: as §2
[7] = test system: Candida tropicalis; experiment: Inhibition of ergosterol biosynthesis in Candida tropicalis ATCC 750 assessed as ergosterol content at MIC after 16 hrs by spectrophotometer analysis; set-up: scale not given: the % may be the effect or the level left
Method in brief: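 Cells were harvested, washed, and wet pellet weight recorded. Pellets were saponified in 3 mL 25% alcoholic KOH at 85 °C for 1 h, then sterols extracted into n-heptane. Ergosterol is expressed relative to untreated control cells.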

[8] = test system: Candida albicans; experiment: Inhibition of ergosterol biosynthesis in Candida albicans 2323 assessed as ergosterol content at 1/2 MIC after 16 hrs by spectrophotometer analysis; set-up: scale not given: the % may be the effect or the level left; method in brief: as §2
[9] = test system: Candida albicans; experiment: Inhibition of ergosterol biosynthesis in Candida albicans 2323 assessed as ergosterol content at MIC after 16 hrs by spectrophotometer analysis; set-up: scale not given: the % may be the effect or the level left; method in brief: as §2
[10] = test system: Candida albicans; experiment: Inhibition of ergosterol biosynthesis in Candida albicans 2367 assessed as ergosterol content at 1/2 MIC after 16 hrs by spectrophotometer analysis; set-up: scale not given: the % may be the effect or the level left; method in brief: as §2
[11] = test system: Candida albicans; experiment: Inhibition of ergosterol biosynthesis in Candida albicans 2367 assessed as ergosterol content at MIC after 16 hrs by spectrophotometer analysis; set-up: scale not given: the % may be the effect or the level left; method in brief: as §2
[12] = test system: Candida albicans; experiment: Inhibition of ergosterol biosynthesis in Candida albicans 2779 assessed as ergosterol content at 1/2 MIC after 16 hrs by spectrophotometer analysis; set-up: scale not given: the % may be the effect or the level left; method in brief: as §2
[13] = test system: Candida albicans; experiment: Inhibition of ergosterol biosynthesis in Candida albicans 2779 assessed as ergosterol content at MIC after 16 hrs by spectrophotometer analysis; set-up: scale not given: the % may be the effect or the level left; method in brief: as §2
[14] = test system: Candida tropicalis; experiment: Inhibition of ergosterol biosynthesis in Candida tropicalis 2029 assessed as ergosterol content at 1/2 MIC after 16 hrs by spectrophotometer analysis; set-up: scale not given: the % may be the effect or the level left; method in brief: as §2
[15] = test system: Candida tropicalis; experiment: Inhibition of ergosterol biosynthesis in Candida tropicalis 2029 assessed as ergosterol content at MIC after 16 hrs by spectrophotometer analysis; set-up: scale not given: the % may be the effect or the level left; method in brief: as §2
[16] = test system: Candida tropicalis; experiment: Inhibition of ergosterol biosynthesis in Candida tropicalis 2356 assessed as ergosterol content at 1/2 MIC after 16 hrs by spectrophotometer analysis; set-up: scale not given: the % may be the effect or the level left; method in brief: as §2
[17] = test system: Candida tropicalis; experiment: Inhibition of ergosterol biosynthesis in Candida tropicalis 2356 assessed as ergosterol content at MIC after 16 hrs by spectrophotometer analysis; set-up: scale not given: the % may be the effect or the level left; method in brief: as §2
[18] = test system: Candida albicans; experiment: Antifungal activity against Candida albicans ATCC 10261 by broth microdilution assay
Method in brief: (§3)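 CLSI M27-A3 broth microdilution. Compounds diluted to 1 mg/ml in 1% DMSO. Fluconazole (1 mg/ml) served as positive control, 1% DMSO as vehicle control, with media and culture controls. Triplicate at each concentration, repeated thrice. Inocula came from YPDA stocks subcultured in broth for 48 h at 37 °C.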

[19] = test system: Candida tropicalis; experiment: Antifungal activity against Candida tropicalis ATCC 750 by broth microdilution assay; method in brief: as §3
[20] = test system: Candida albicans; experiment: Antifungal activity against clinical isolates of Candida albicans 2323 by broth microdilution assay; method in brief: as §3
[21] = test system: Candida albicans; experiment: Antifungal activity against clinical isolates of Candida albicans 2367 by broth microdilution assay; method in brief: as §3
[22] = test system: Candida albicans; experiment: Antifungal activity against clinical isolates of Candida albicans 2779 by broth microdilution assay; method in brief: as §3
[23] = test system: Candida tropicalis; experiment: Antifungal activity against clinical isolates of Candida tropicalis 2029 by broth microdilution assay; method in brief: as §3
[24] = test system: Candida tropicalis; experiment: Antifungal activity against clinical isolates of Candida tropicalis 2356 by broth microdilution assay; method in brief: as §3
[25] = test system: Candida albicans; experiment: Antifungal activity against Candida albicans ATCC 10261 at half MIC after 48 hrs by disc diffusion assay
Method in brief: (§4)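 Cells (10^3 cells ml−1) grown in YPD were mixed into molten agar (~40 °C) and poured into 100-mm plates. Filter discs (4 mm) were spotted with 10 µl of compound at 1/2 × MIC, MIC or 2 × MIC. Fluconazole and 1% DMSO were the controls. Plates were incubated at 37 °C for 48 h and inhibition zone diameters recorded in mm.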

[26] = test system: Candida albicans; experiment: Antifungal activity against Candida albicans ATCC 10261 at MIC after 48 hrs by disc diffusion assay; method in brief: as §4
[27] = test system: Candida albicans; experiment: Antifungal activity against Candida albicans ATCC 10261 at 2 times MIC after 48 hrs by disc diffusion assay; method in brief: as §4
[28] = test system: Candida tropicalis; experiment: Antifungal activity against Candida tropicalis ATCC 750 at half MIC after 48 hrs by disc diffusion assay; method in brief: as §4
[29] = test system: Candida tropicalis; experiment: Antifungal activity against Candida tropicalis ATCC 750 at MIC after 48 hrs by disc diffusion assay; method in brief: as §4
[30] = test system: Candida tropicalis; experiment: Antifungal activity against Candida tropicalis ATCC 750 at 2 times MIC after 48 hrs by disc diffusion assay; method in brief: as §4
[31] = test system: Candida albicans; experiment: Antifungal activity against clinical isolates of Candida albicans 2323 at half MIC after 48 hrs by disc diffusion assay; method in brief: as §4
[32] = test system: Candida albicans; experiment: Antifungal activity against clinical isolates of Candida albicans 2323 at MIC after 48 hrs by disc diffusion assay; method in brief: as §4
[33] = test system: Candida albicans; experiment: Antifungal activity against clinical isolates of Candida albicans 2323 at 2 times MIC after 48 hrs by disc diffusion assay; method in brief: as §4
[34] = test system: Candida albicans; experiment: Antifungal activity against clinical isolates of Candida albicans 2367 at half MIC after 48 hrs by disc diffusion assay; method in brief: as §4
[35] = test system: Candida albicans; experiment: Antifungal activity against clinical isolates of Candida albicans 2367 at MIC after 48 hrs by disc diffusion assay; method in brief: as §4
[36] = test system: Candida albicans; experiment: Antifungal activity against clinical isolates of Candida albicans 2367 at 2 times MIC after 48 hrs by disc diffusion assay; method in brief: as §4
[37] = test system: Candida albicans; experiment: Antifungal activity against clinical isolates of Candida albicans 2779 at half MIC after 48 hrs by disc diffusion assay; method in brief: as §4
[38] = test system: Candida albicans; experiment: Antifungal activity against clinical isolates of Candida albicans 2779 at MIC after 48 hrs by disc diffusion assay; method in brief: as §4
[39] = test system: Candida albicans; experiment: Antifungal activity against clinical isolates of Candida albicans 2779 at 2 times MIC after 48 hrs by disc diffusion assay; method in brief: as §4
[40] = test system: Candida tropicalis; experiment: Antifungal activity against clinical isolates of Candida tropicalis 2029 at half MIC after 48 hrs by disc diffusion assay; method in brief: as §4
[41] = test system: Candida tropicalis; experiment: Antifungal activity against clinical isolates of Candida tropicalis 2029 at MIC after 48 hrs by disc diffusion assay; method in brief: as §4
[42] = test system: Candida tropicalis; experiment: Antifungal activity against clinical isolates of Candida tropicalis 2029 at 2 times MIC after 48 hrs by disc diffusion assay; method in brief: as §4
[43] = test system: Candida tropicalis; experiment: Antifungal activity against clinical isolates of Candida tropicalis 2356 at half MIC after 48 hrs by disc diffusion assay; method in brief: as §4
[44] = test system: Candida tropicalis; experiment: Antifungal activity against clinical isolates of Candida tropicalis 2356 at MIC after 48 hrs by disc diffusion assay; method in brief: as §4
[45] = test system: Candida tropicalis; experiment: Antifungal activity against clinical isolates of Candida tropicalis 2356 at 2 times MIC after 48 hrs by disc diffusion assay; method in brief: as §4

Which Activity [1] does the source give for `CCc1ccnc(-c2nccn2Cc2nnc(-c3ccccc3OC(C)=O)o2)c1` here?
The Activity was 60.62%.

What about the Activity [2] of the same compound?
The Activity was 60.62%.

And the Activity [3]?
Its Activity is 7.31%.

And the Activity [4]?
Its Activity is 51%.

What about the Activity [5] of the same compound?
Its Activity is 100%.

What about the Activity [6] of the same compound?
Its Activity is 47%.

What about the Activity [7] of the same compound?
Its Activity is 100%.

What about the Activity [8] of the same compound?
Its Activity is 42%.

What about the Activity [9] of the same compound?
Its Activity is 91%.

What about the Activity [10] of the same compound?
The Activity was 52%.

What about the Activity [11] of the same compound?
Its Activity is 89%.

And the Activity [12]?
Its Activity is 52%.

And the Activity [13]?
The Activity was 93%.

And the Activity [14]?
Its Activity is 53%.

And the Activity [15]?
The Activity was 87%.

And the Activity [16]?
The Activity was 48%.

And the Activity [17]?
Its Activity is 91%.

And the MIC [18]?
The MIC was 2 µg/mL (≈ 5.14 µM).

And the MIC [19]?
Its MIC is 4 µg/mL (≈ 10.3 µM).

And the MIC [20]?
Its MIC is 16 µg/mL (≈ 41.1 µM).

What about the MIC [21] of the same compound?
Its MIC is 8 µg/mL (≈ 20.5 µM).

What about the MIC [22] of the same compound?
Its MIC is 16 µg/mL (≈ 41.1 µM).

And the MIC [23]?
The MIC was 16 µg/mL (≈ 41.1 µM).

And the MIC [24]?
The MIC was 32 µg/mL (≈ 82.2 µM).

And the “inhibition zone (IZ)” value [25]?
The value was 5 mm.

And the “inhibition zone (IZ)” value [26]?
Its value is 11 mm.

What about the “inhibition zone (IZ)” value [27] of the same compound?
The value was 16 mm.

What about the “inhibition zone (IZ)” value [28] of the same compound?
The value was 3 mm.

And the “inhibition zone (IZ)” value [29]?
Its value is 9 mm.

What about the “inhibition zone (IZ)” value [30] of the same compound?
Its value is 14 mm.

And the “inhibition zone (IZ)” value [31]?
The value was 2 mm.

What about the “inhibition zone (IZ)” value [32] of the same compound?
The value was 6 mm.

And the “inhibition zone (IZ)” value [33]?
The value was 11 mm.

And the “inhibition zone (IZ)” value [34]?
The value was 3 mm.

What about the “inhibition zone (IZ)” value [35] of the same compound?
The value was 8 mm.

And the “inhibition zone (IZ)” value [36]?
The value was 12 mm.

And the “inhibition zone (IZ)” value [37]?
Its value is 3 mm.

And the “inhibition zone (IZ)” value [38]?
The value was 11 mm.

What about the “inhibition zone (IZ)” value [39] of the same compound?
The value was 13 mm.

What about the “inhibition zone (IZ)” value [40] of the same compound?
Its value is 1 mm.

What about the “inhibition zone (IZ)” value [41] of the same compound?
The value was 5 mm.

What about the “inhibition zone (IZ)” value [42] of the same compound?
Its value is 10 mm.

And the “inhibition zone (IZ)” value [43]?
Its value is 2 mm.

And the “inhibition zone (IZ)” value [44]?
The value was 6 mm.

What about the “inhibition zone (IZ)” value [45] of the same compound?
The value was 11 mm.
